Laboratory results: ChEMBL document CHEMBL5252513, “Identification of a Benzoisoxazoloazepine Inhibitor (CPI-0610) of the Bromodomain and Extra-Terminal (BET) Family as a Candidate for Human Clinical Trials” (J Med Chem, 2016)
The source made the active and inactive calls. The rule behind the calls is not given here.

How the values were obtained:
[1] = Protein binding in rat plasma; assay type: ADME, cell-free; details: read-out: PPB (converted)
[2] = molecular target: T1, Bromodomain-containing protein 9 (Homo sapiens, UniProt Q9H8M2); assay: Displacement of biotinylated JQ1 from BRD9 bromodomain (unknown origin) incubated for 20 mins by AlphaLISA assay
T1 sequence (Q9H8M2 whole entry): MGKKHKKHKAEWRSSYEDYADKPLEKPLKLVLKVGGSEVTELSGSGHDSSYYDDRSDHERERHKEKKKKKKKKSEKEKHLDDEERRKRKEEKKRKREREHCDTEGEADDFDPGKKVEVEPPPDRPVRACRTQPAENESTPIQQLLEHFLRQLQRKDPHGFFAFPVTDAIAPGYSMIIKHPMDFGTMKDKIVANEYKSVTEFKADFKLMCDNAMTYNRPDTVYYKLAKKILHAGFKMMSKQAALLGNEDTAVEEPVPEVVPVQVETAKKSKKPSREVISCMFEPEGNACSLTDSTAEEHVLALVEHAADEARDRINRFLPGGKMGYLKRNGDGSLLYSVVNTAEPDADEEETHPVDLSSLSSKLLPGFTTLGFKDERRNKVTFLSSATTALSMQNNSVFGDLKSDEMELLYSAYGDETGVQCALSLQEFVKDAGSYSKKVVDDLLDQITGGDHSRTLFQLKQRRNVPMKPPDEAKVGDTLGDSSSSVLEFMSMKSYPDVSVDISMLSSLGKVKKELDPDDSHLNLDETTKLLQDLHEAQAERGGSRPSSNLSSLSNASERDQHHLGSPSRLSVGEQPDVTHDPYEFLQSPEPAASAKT

[3] = Toxicity in rat assessed as mild to moderate hyperglycemia at 2 to 20 mg/kg,po QD consecutive for 14 days followed by 2 weeks recovery period; assay type: organism-based; details: in vivo, 336 h, dose 2-20 mg/kg, time 14 day
Method in brief: (§1)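 Oral suspension given once daily for 14 consecutive days (rat 2, 6, 20 mg/kg; dog 2, 4, 6 mg/kg) in dose range-finding and GLP repeat-dose studies, GLP arms with an added 2-week recovery period; histopathology and clinical pathology findings recorded.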

[4] = molecular target: Histone acetyltransferase KAT2B (Homo sapiens, UniProt Q92831); assay: Binding affinity to PCAF bromodomain (unknown origin) incubated for 60 mins by TR-FRET assay
Histone acetyltransferase KAT2B, sequence (Q92831 whole entry): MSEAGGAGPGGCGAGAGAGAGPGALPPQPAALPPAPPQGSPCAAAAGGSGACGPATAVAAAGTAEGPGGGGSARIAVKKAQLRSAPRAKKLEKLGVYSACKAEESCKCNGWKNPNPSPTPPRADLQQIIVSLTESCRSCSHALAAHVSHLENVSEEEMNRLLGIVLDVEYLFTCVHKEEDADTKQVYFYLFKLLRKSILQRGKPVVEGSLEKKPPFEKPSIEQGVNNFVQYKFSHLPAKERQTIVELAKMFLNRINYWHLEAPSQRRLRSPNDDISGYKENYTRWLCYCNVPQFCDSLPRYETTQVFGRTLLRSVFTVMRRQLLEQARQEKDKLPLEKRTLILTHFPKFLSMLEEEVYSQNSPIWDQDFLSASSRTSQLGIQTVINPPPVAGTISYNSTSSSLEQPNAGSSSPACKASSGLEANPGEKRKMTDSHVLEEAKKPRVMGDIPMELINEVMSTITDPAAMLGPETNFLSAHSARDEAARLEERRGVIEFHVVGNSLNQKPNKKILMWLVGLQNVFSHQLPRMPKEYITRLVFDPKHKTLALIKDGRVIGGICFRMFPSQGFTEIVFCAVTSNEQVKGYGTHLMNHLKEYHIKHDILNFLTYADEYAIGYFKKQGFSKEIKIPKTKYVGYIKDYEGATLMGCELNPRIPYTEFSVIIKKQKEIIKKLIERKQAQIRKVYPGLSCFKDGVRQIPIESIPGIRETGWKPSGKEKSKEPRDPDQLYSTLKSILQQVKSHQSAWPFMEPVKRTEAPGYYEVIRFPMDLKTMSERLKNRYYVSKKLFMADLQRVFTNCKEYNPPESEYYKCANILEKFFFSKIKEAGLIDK

[5] = Tmax in human patient with progression lymphoma at 300 mg,po QD consecutively for 14 days; assay type: ADME; details: in vivo, time 14 day
[6] = Protein binding in human plasma; assay type: ADME, cell-free; details: read-out: PPB (converted)
MV4-11 [7] = assay: In vivo inhibition of BRD4 in human MV4-11 cells xenografted in BALB/c mouse assessed as reduction in cellular MYC mRNA expression level in plasma at 15 mg/kg,sc BID and measured for 8 to 12 hrs by PCR anlaysis; assay type: functional, organism-based; details: time 8-12 hrs
Method in brief: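 Pharmacodynamic study in MV-4-11 AML mouse xenograft. Dosing was 15 mg/kg subcutaneous twice daily. At 4, 8 and 12 h after the second dose, MYC mRNA was measured against vehicle, and compound levels were measured in plasma and tumor. Free plasma concentration was estimated alongside total levels.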

Peregrin [8] = molecular target: T2, Peregrin (Homo sapiens, UniProt P55201); assay: Displacement of biotinylated JQ1 from BRPF1 bromodomain (unknown origin) incubated for 20 mins by AlphaLISA assay
T2 sequence (P55201 whole entry): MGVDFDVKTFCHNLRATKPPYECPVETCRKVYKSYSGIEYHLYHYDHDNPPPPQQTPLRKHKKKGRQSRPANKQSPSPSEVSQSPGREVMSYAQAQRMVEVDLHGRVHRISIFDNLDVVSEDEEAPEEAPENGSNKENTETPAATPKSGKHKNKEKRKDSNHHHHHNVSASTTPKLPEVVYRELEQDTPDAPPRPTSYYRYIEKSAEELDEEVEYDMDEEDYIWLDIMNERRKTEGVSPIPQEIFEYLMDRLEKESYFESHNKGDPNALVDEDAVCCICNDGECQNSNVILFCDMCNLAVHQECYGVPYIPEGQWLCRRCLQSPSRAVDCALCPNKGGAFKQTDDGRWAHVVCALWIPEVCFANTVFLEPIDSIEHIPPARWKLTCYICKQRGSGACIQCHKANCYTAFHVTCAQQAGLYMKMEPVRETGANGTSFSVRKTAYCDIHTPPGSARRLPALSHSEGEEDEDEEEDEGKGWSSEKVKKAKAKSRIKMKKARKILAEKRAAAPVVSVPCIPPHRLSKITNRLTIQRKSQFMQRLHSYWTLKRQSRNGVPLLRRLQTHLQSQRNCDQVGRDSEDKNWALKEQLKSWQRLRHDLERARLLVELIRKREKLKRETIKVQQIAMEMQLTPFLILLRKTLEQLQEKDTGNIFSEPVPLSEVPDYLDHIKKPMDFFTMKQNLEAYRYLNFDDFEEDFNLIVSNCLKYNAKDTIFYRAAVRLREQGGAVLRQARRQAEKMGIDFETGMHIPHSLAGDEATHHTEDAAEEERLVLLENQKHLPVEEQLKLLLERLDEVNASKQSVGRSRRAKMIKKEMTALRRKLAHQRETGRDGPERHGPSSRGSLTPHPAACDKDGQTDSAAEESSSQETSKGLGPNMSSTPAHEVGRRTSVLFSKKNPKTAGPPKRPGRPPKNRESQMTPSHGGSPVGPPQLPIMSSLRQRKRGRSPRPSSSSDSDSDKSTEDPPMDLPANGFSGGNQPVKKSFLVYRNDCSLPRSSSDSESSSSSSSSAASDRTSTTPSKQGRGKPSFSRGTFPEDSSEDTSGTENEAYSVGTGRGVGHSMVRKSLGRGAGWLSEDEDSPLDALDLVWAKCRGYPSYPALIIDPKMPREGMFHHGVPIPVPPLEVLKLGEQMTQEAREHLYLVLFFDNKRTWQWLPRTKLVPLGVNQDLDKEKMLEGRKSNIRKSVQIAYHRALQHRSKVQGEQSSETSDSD

[9] = Toxicity in rat assessed as GI mucosal ulceration at 2 to 20 mg/kg,po QD consecutive for 14 days followed by 2 weeks recovery period; assay type: organism-based; details: in vivo, 336 h, dose 2-20 mg/kg, time 14 day; method in brief: as §1
[10] = Tmax in mouse at 10 mg/kg,sc; assay type: ADME, organism-based; details: in vivo
MV4-11 [11] = assay: Antitumor activity against human MV4-11 cells xenografted in BALB/c mouse assessed as tumor growth inhibition at 30 mg/kg,po QD for 28 days; assay type: functional; details: MV4-11, 672 h, time 28 day, read-out: TGI
Method in brief: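 Single-agent efficacy in MV-4-11 AML mouse xenograft. Tumor volume (mm3) and percent body-weight change were tracked over the treatment days.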

Peregrin [12] = molecular target: T2, Peregrin; assay: Binding affinity to BRPF1 bromodomain (unknown origin) incubated for 60 mins by TR-FRET assay
[13] = molecular target: SWI/SNF-related matrix-associated actin-dependent regulator of chromatin subfamily A member 4 (Homo sapiens, UniProt P51532); assay: Binding affinity to BRG1 bromodomain (unknown origin) incubated for 60 mins by TR-FRET assay
SWI/SNF-related matrix-associated actin-dependent regulator of chromatin subfamily A member 4, sequence (P51532 whole entry): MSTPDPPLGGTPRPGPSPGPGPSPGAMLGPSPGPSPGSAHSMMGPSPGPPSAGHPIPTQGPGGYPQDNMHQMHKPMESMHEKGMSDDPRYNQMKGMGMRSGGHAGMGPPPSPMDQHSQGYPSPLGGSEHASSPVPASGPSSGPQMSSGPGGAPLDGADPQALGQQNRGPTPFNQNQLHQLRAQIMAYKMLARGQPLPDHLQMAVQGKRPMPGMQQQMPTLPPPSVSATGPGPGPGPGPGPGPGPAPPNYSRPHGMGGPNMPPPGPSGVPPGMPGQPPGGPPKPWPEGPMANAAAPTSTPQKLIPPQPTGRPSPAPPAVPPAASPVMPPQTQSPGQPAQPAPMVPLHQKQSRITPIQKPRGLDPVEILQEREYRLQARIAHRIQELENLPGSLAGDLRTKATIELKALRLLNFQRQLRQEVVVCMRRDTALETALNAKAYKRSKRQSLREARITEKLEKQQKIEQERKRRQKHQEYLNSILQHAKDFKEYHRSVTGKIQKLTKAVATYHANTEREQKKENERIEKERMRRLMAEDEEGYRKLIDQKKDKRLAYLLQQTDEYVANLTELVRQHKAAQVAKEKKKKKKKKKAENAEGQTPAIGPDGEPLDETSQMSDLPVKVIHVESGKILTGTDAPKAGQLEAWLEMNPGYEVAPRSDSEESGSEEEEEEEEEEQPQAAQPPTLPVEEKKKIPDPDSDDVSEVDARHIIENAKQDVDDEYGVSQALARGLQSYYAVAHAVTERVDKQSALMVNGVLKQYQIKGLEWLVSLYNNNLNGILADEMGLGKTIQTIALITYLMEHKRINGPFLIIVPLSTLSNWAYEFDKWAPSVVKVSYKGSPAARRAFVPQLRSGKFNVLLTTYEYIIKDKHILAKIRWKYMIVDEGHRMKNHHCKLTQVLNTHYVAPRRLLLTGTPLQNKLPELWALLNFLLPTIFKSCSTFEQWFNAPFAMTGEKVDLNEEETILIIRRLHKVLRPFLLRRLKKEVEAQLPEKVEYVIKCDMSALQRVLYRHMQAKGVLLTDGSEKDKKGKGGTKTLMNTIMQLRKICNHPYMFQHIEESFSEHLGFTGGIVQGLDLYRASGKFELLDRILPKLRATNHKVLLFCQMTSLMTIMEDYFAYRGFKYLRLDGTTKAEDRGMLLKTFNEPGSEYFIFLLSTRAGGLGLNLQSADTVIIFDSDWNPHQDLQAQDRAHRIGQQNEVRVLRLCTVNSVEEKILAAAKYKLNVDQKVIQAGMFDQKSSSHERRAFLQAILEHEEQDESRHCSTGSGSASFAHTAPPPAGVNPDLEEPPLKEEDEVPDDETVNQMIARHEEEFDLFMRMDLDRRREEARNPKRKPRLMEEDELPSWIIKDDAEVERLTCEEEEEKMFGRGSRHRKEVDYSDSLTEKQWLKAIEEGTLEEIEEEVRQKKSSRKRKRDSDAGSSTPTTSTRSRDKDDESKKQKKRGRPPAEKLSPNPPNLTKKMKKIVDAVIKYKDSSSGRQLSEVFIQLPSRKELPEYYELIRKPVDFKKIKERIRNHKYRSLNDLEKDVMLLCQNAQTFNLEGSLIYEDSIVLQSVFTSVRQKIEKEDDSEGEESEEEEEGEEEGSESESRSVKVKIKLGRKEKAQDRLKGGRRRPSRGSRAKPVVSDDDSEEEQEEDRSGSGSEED

[14] = Cmax in mouse at 30 mg/kg,po; assay type: ADME, organism-based; design: dose 30 mg/kg, route po; details: in vivo
[15] = Intrinsic clearance in human liver microsomes; assay type: ADME, Microsome; details: read-out: CLH
[16] = Toxicity in rat assessed as lymphoid depletion at 2 to 20 mg/kg,po QD consecutive for 14 days followed by 2 weeks recovery period; assay type: organism-based; details: in vivo, 336 h, dose 2-20 mg/kg, time 14 day; method in brief: as §1

Cc1noc2c1-c1ccccc1C(c1ccc(Cl)cc1)=N[C@H]2CC(N)=O [PELABRESIB]
fraction unbound [1]: 0.07
IC50 [2]: > 80 µM
Activity [3]: Toxic
IC50 [4]: > 20 µM
Tmax [5]: 1.8 h
fraction unbound [6]: 0.05
inhibition (MV4-11 [7]): inactive
IC50 (Peregrin [8]): > 20 µM
Activity [9]: Toxic
Tmax [10]: 1.3 h
inhibition in vivo at 30 mg/kg (MV4-11 [11]): 41%
IC50 (Peregrin [12]): > 20 µM
IC50 [13]: > 20 µM
Cmax [14]: 24 µM
predicted hepatic clearance [15]: 10 mL/min/kg
Activity [16]: Toxic
